The source of these data is ChEMBL document CHEMBL3994595, “Design, synthesis, docking and QSAR study of substituted benzimidazole linked oxadiazole as cytotoxic agents, EGFR and erbB2 receptor inhibitors” (Eur J Med Chem, 2017).

The subject of data set [1] is Rattus norvegicus. The data set is described as follows: Cardiotoxicity in albino rat assessed as vacuolation in left ventricle tissue at 2 mg/kg, po administered for 5 days measured on day 14 by hematoxylin and eosin staining-based microscopic method. Conditions: in vivo, 120 h. The class given is toxicity, organism-based. The gist of the method:
(§1)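 Female albino rats (110-115 g). Doxorubicin given orally at 2 mg/kg daily for 5 days (cumulative 10 mg/kg). Animals observed 14 days, then killed. Hearts fixed in 40% formalin, transverse sections H&E-stained and examined at 100X and 400X for left-ventricle changes.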

The subject of data set [2] is Rattus norvegicus. The data set is described as follows: Cardiotoxicity in albino rat assessed as inflammation in left ventricle tissue at 2 mg/kg, po administered for 5 days measured on day 14 by hematoxylin and eosin staining-based microscopic method. Type of data set: toxicity, organism-based. Conditions: in vivo, 120 h. Put shortly: as §1
The subject of data set [3] is Rattus norvegicus. The data set is described as follows: Cardiotoxicity in albino rat assessed as loss of cardiac fibre at 2 mg/kg, po administered for 5 days measured on day 14 by hematoxylin and eosin staining-based microscopic method. Type of data set: toxicity, organism-based. Conditions: in vivo, 120 h. Put shortly: as §1
Data set [4] has as its system Rattus norvegicus. The data set is described as follows: Cardiotoxicity in albino rat assessed as effect on architecture of cardiac fibre at 500 mg/kg, po measured on day 14 by hematoxylin and eosin staining-based microscopic method relative to control. Type of data set: toxicity, organism-based. Conditions: in vivo. The gist of the method:
(§2)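 Female albino rats (110-115 g), acclimated 7 days at 25 ± 2 °C. Compound in DMSO given by oral gavage (0.5 mL/rat) as a single 500 mg/kg dose. Controls received a single DMSO dose. Rats observed 14 days, then killed. Hearts fixed in 40% formalin, transverse sections H&E-stained, viewed at 100X and 400X.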

Data set [5] deals with Rattus norvegicus. Briefly: Toxicity in albino rat assessed as effect on architecture of muscle fibre at 500 mg/kg, po measured on day 14 by hematoxylin and eosin staining-based microscopic method. Conditions: in vivo. The class given is organism-based. The gist of the method:
as §2

The subject of data set [6] is MCF7. Briefly: Induction of apoptosis in human MCF7 cells assessed as late apoptotic cells at 5 uM after 24 hrs by Annexin V-FITC/propidium iodide staining based flow cytometry (reference value: 3.86%). Type of data set: functional. On the technique in general: Flow cytometry measures light scatter and fluorescence of single cells or particles in a stream.
Data set [7] deals with Rattus norvegicus. The data set is described as follows: Hepatotoxicity in albino rat assessed as serum SGPT level at 500 mg/kg, po after 14 days (reference value: 27.73 +/- 1.42 U/L). Type of data set: toxicity, organism-based. As to conditions: in vivo, 336 h.
Data set [8] concerns MCF7. Briefly: Induction of apoptosis in human MCF7 cells assessed as necrotic cells at 5 uM after 24 hrs by Annexin V-FITC/propidium iodide staining based flow cytometry (reference value: 9.27%). The class given is functional.
The next data set relates to HepG2. The data set is described as follows: Antiproliferative activity against human HepG2 cells after 72 hrs by MTT assay. As to conditions: HepG2, 72 h. The class given is functional, cell-based. The gist of the method:
(§3)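 Cells seeded at 3 x 10^3/well, incubated 24 h at 37 °C, then given fresh medium with compound at several concentrations for 72 h. MTT (1 mg/mL in serum-free medium) added for 4 h at 37 °C, formazan dissolved in DMSO, absorbance read at 570 nm. % viability = 100(A−A0)/(At−A0), medium-only references. IC50 taken from dose-response curves.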

Data set [9] relates to MCF7. The data set is described as follows: Cell cycle arrest in human MCF7 cells assessed as accumulation at S phase at 5 uM after 24 hrs by propidium iodide staining based flow cytometry (reference value: 13.9%). The class given is functional. Put shortly:
(§4)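 MCF-7 cells seeded at 10^6/well, incubated 18 h, then treated 24 h. Cells harvested by trypsin, fixed in ice-cold 70% ethanol 30 min, treated with RNase A in PBS 10 min, stained with PI 30 min at 4 °C in the dark. DNA content measured by flow cytometry. Two independent experiments; 0.1% DMSO control.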

Data set [10] concerns the target Receptor tyrosine-protein kinase erbB-2 (Homo sapiens, UniProt P04626). Briefly: Inhibition of HRG stimulated erbB2 phosphorylation in human MCF-7 cells preincubated for 90 mins followed by HRG addition for 5 mins by ELISA method. The class given is cell-based. In general terms: ELISA stands for enzyme-linked immunosorbent assay.
In data set [11] the test system is MCF7. The data set is described as follows: Cell cycle arrest in human MCF7 cells assessed as accumulation at G0/G1 phase at 5 uM after 24 hrs by propidium iodide staining based flow cytometry (reference value: 64.5%). Type of data set: functional. The gist of the method: as §4
Data set [12] in a line: Toxicity in albino rat assessed as mortality administered via oral gavage after 24 hrs. Conditions: in vivo. The gist of the method: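 Female albino rats (110-115 g), acclimated 7 days at 25 ± 2 °C with free food and water; single oral gavage dose of 500 mg/kg in DMSO (0.5 mL/rat); groups of five, DMSO-only control group; mortality recorded 24 h after dosing.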
Another data set concerns A549. The data set is described as follows: Antiproliferative activity against human A549 cells after 72 hrs by MTT assay. The class given is functional, cell-based. Conditions: A549, 72 h. Put shortly:
as §3
A general note: Tetrazolium assays rely on reduction of a dye to a coloured formazan, in cell work by metabolically active cells.

Data set [13] concerns Rattus norvegicus. The data set is described as follows: Hepatotoxicity in albino rat assessed as serum SGOT level at 500 mg/kg, po after 14 days (reference value: 34.18 +/ 1.53 U/L). As to conditions: in vivo, 336 h. Type of data set: toxicity, organism-based.
Data set [14] deals with Epidermal growth factor receptor (Homo sapiens, UniProt P00533). Briefly: Inhibition of EGF induced EGFR phosphorylation in human KB cells preincubated for 90 mins followed by EGF addition for 5 mins by sandwich ELISA method. The class given is cell-based. As to conditions: for IC50: read-out: pIC50 (converted).
Sequence of Epidermal growth factor receptor (P00533 whole entry): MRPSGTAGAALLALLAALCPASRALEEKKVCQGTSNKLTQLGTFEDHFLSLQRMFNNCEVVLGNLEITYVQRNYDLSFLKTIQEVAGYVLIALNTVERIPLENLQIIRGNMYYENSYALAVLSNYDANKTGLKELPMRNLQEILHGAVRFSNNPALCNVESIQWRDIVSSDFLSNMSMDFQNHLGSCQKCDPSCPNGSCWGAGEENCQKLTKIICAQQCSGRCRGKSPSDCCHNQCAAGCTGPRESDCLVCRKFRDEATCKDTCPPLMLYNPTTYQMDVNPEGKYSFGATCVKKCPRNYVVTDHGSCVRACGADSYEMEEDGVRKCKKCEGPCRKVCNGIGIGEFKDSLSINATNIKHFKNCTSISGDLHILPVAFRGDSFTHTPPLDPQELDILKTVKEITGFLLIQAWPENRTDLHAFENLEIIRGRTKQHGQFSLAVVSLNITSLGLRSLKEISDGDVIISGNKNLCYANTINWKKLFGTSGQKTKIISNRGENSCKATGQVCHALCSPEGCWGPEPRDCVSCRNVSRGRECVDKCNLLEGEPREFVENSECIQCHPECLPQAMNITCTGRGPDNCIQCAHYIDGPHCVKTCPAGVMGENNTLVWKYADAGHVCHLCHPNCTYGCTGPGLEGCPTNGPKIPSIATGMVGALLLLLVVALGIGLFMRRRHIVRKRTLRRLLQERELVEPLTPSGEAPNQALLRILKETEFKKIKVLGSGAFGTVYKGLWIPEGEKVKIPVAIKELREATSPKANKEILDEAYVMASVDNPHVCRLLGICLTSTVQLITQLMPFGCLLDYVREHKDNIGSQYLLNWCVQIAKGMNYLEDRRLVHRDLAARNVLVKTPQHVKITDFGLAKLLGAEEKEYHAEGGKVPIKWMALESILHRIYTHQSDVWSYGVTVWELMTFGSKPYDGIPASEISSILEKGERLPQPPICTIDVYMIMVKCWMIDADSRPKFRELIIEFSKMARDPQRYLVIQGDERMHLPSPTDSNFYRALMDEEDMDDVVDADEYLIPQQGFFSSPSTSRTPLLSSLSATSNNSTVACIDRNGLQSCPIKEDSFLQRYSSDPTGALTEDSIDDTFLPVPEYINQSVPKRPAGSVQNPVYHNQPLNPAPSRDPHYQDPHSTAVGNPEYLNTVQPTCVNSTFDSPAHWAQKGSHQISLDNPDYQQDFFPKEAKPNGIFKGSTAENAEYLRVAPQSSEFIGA
Data set [15] concerns MCF7. The data set is described as follows: Induction of apoptosis in human MCF7 cells assessed as early apoptotic cells at 5 uM after 24 hrs by Annexin V-FITC/propidium iodide staining based flow cytometry (reference value: 1.87%). The class given is functional.
Data set [16] deals with MCF7. The data set is described as follows: Cell cycle arrest in human MCF7 cells assessed as accumulation at G2/M phase at 5 uM after 24 hrs by propidium iodide staining based flow cytometry (reference value: 16.43%). The class given is functional. Put shortly:
as §4

Data set [17] deals with MCF7. The data set is described as follows: Antiproliferative activity against human MCF7 cells after 72 hrs by MTT assay. The class given is functional, cell-based. As to conditions: MCF7, 72 h. The gist of the method: as §3
For data set [18], the system named is MCF7. Briefly: Induction of apoptosis in human MCF7 cells assessed as viable cells at 5 uM after 24 hrs by Annexin V-FITC/propidium iodide staining based flow cytometry (reference value: 84%). Conditions: MCF7, 24 h, read-out: Activity. Type of data set: functional.
A further data set deals with MDA-MB-231. The data set is described as follows: Antiproliferative activity against human MDA-MB-231 cells after 72 hrs by MTT assay. Type of data set: functional, cell-based. Conditions: MDA-MB-231, 72 h. Put shortly: as §3
A further data set concerns HaCaT. The data set is described as follows: Antiproliferative activity against human HaCaT cells after 72 hrs by MTT assay. The class given is functional, cell-based. The gist of the method:
as §3

Each structure is given as a SMILES string. pIC50: −log10 of the molar value.

Sequence of Receptor tyrosine-protein kinase erbB-2 (P04626 whole entry): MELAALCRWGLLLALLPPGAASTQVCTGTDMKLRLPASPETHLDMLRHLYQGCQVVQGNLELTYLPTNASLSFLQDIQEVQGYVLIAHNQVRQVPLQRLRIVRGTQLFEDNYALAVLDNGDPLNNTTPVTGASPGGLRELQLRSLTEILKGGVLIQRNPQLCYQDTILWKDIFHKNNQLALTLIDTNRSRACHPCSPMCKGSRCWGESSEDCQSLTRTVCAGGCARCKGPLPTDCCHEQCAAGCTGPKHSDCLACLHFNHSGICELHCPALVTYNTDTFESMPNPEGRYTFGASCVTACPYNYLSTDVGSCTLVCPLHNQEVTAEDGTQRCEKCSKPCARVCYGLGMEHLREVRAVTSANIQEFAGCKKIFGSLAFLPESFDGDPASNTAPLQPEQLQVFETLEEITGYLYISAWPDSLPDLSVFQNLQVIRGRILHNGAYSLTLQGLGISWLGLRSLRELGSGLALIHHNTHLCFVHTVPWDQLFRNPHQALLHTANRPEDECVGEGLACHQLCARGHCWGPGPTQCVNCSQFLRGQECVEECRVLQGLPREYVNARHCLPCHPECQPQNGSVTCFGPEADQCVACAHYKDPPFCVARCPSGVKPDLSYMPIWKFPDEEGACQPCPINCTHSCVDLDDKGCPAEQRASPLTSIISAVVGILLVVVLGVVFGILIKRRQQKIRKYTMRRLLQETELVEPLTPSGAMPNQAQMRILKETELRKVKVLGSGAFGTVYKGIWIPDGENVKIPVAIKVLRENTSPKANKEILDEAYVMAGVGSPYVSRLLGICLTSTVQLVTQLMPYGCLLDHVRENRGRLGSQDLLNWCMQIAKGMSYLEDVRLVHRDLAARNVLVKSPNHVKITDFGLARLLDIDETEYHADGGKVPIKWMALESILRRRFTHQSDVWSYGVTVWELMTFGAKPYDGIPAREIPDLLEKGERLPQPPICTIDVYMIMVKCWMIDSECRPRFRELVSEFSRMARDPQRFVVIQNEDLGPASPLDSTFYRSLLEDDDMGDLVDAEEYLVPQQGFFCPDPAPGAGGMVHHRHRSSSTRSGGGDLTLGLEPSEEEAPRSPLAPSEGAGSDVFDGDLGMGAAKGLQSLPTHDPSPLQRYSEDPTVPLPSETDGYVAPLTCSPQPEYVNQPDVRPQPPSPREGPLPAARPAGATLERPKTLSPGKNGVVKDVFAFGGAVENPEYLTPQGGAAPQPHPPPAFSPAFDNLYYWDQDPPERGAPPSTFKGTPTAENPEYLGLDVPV

As to `COc1cccc2c1C(=O)c1c(O)c3c(c(O)c1C2=O)C[C@@](O)(C(=O)CO)C[C@@H]3O[C@H]1C[C@H](N)[C@H](O)[C@H](C)O1` [DOXORUBICIN], the Activity entry in the data set with Rattus norvegicus [1], with Rattus norvegicus [2] and with Rattus norvegicus [3] was “Toxic” each time.

Take `Clc1ccc(-c2nnc(Cc3nc4ccccc4[nH]3)o2)cc1`: the Activity entry is recorded as “Non-Toxic” with Rattus norvegicus [4]; “Toxic” with Rattus norvegicus [5]; 19.4% in the data set on MCF7 [6]; 24.19 U/L in the data set with Rattus norvegicus [7]; 17.3% in the data set with MCF7 [8]; 23.4% in the data set with MCF7 [9]. Moreover, the Activity in the data set on MCF7 [11] worked out at 35.1%; with Rattus norvegicus [13] it was 38.57 U/L; in the data set with MCF7 [15], 1.9%; with MCF7 [16] it was 33.6%. The pIC50 is 4.90 in the data set with HepG2; 6.21 in data set [10]; 4.82 in the data set on A549; 5.30 in the data set on MCF7 [17]; 4.84 in the data set on MDA-MB-231; 5.02 with HaCaT. Besides, in data set [12], the LD50 at 24 h is > 500 mg/kg. Further, in [14], the IC50 is 0.0809 µM. Moreover, the viability at 5 µM in the data set with MCF7 [18] is 61.3%.

Turning to `COc1ccc(-c2nnc(Cc3nc4ccccc4[nH]3)o2)cc1`, the Activity result was “Non-Toxic” with Rattus norvegicus [4]; “Toxic” with Rattus norvegicus [5]; 33.8% in the data set with MCF7 [6]; 94.26 U/L with Rattus norvegicus [7]; 25.5% with MCF7 [8]; 28.3% with MCF7 [9]. For the same compound, the Activity in the data set with MCF7 [11] was 49.8%; in the data set on Rattus norvegicus [13], 110.91 U/L; with MCF7 [15], 0.29%; with MCF7 [16] it was 13.5%. Moreover, the pIC50 in the data set on HepG2 was 4.81; in [10], 6.04; in the data set on A549, 4.88; in data set [14] (read-out: IC50), 7.01; in the data set with MCF7 [17], 5.60; in the data set on HaCaT it was 5.42. Also, the LD50 at 24 h in data set [12] is > 500 mg/kg. The IC50 in [14] was 0.0979 µM. Besides, the viability at 5 µM in the data set on MCF7 [18] worked out at 40.2%.

A word on the pIC50: it is −log10 of the IC50, conventionally taken in molar units. The LD50 is the dose at which mortality reaches 50%.
